Values after ≈ are worked out from the molar mass of the structure shown.

What all share (type): functional
Assay [1] deals with Mycobacterium tuberculosis. The assay can be described thus: Antimicrobial activity against multidrug-resistant Mycobacterium tuberculosis isolate 3 expressing wild type atpE selected after 30 times MIC drug exposure. The essentials:
(§1)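 Each resistant mutant clone (one colony picked per independent fluctuation culture selected on drug agar) is suspended in PBS, sonicated and applied by 96-pin replicator. Nonselective and rifampin control plates are included. Plates are read after 4 weeks; MIC is the lowest concentration with no visible growth.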

Assay [2] has as its system Mycobacterium tuberculosis. The assay can be described thus: Antimicrobial activity against multidrug-resistant Mycobacterium tuberculosis isolate 2 expressing wild type atpE selected after 10 times MIC drug exposure. The essentials: as §1
Assay [3] has as its system Mycobacterium tuberculosis. The assay can be described thus: Antimicrobial activity against multidrug-resistant Mycobacterium tuberculosis isolate 2 expressing atpE Ala28Val mutant selected after 10 times MIC drug exposure. The essentials:
as §1

The subject of assay [4] is Mycobacterium tuberculosis. As to the kind of experiment: Antimicrobial activity against multidrug-resistant Mycobacterium tuberculosis isolate 5 expressing wild type atpE and F0 operon selected after 10 times MIC drug exposure. The essentials: as §1
In assay [5] the test system is Mycobacterium tuberculosis. As to the kind of experiment: Antimicrobial activity against multidrug-resistant Mycobacterium tuberculosis isolate 1 expressing atpE Glu61Asp mutant selected after 10 times MIC drug exposure. The essentials: as §1
For assay [6], the system named is Mycobacterium tuberculosis. The assay can be described thus: Antimicrobial activity against multidrug-resistant Mycobacterium tuberculosis isolate 5 expressing wild type atpE Ile66Met mutant selected after 30 times MIC drug exposure. The essentials:
as §1

The subject of assay [7] is Mycobacterium tuberculosis. The assay can be described thus: Antimicrobial activity against multidrug-resistant Mycobacterium tuberculosis H37Rv.
The subject of assay [8] is Mycobacterium tuberculosis. The assay can be described thus: Antimicrobial activity against multidrug-resistant Mycobacterium tuberculosis isolate 5 expressing wild type atpE Ala63Pro mutant selected after 10 times MIC drug exposure. The essentials:
as §1

Assay [9] concerns Mycobacterium tuberculosis. As to the kind of experiment: Antimicrobial activity against drug-susceptible Mycobacterium tuberculosis isolate 4 expressing wild type atpE Glu61Asp mutant selected after 10 times MIC drug exposure. The essentials: as §1
For assay [10], the system named is Mycobacterium tuberculosis. As to the kind of experiment: Antimicrobial activity against multidrug-resistant Mycobacterium tuberculosis isolate 3 expressing wild type atpE and F0 operon selected after 30 times MIC drug exposure. The essentials: as §1
In assay [11] the test system is Mycobacterium tuberculosis. The assay can be described thus: Antimicrobial activity against drug-susceptible Mycobacterium tuberculosis isolate 6 expressing wild type atpE Ala63Pro mutant selected after 30 times MIC drug exposure. The essentials:
as §1

For assay [12], the system named is Mycobacterium tuberculosis. As to the kind of experiment: Antimicrobial activity against drug-susceptible Mycobacterium tuberculosis H37Rv expressing wild type atpE Ala63Pro mutant selected after 30 times MIC drug exposure. The essentials: as §1
The test system of assay [13] is Mycobacterium tuberculosis. As to the kind of experiment: Antimicrobial activity against drug-susceptible Mycobacterium tuberculosis isolate 6 expressing wild type atpE Glu61Asp mutant selected after 30 times MIC drug exposure. The essentials:
as §1

Assay [14] deals with Mycobacterium tuberculosis. The assay can be described thus: Antimicrobial activity against multidrug-resistant Mycobacterium tuberculosis isolate 3 expressing wild type atpE and F0 operon selected after 10 times MIC drug exposure. The essentials: as §1
Assay [15] has as its system Mycobacterium tuberculosis. As to the kind of experiment: Antimicrobial activity against drug-susceptible Mycobacterium tuberculosis isolate 4 expressing wild type atpE Asp28Pro mutant selected after 10 times MIC drug exposure. The essentials: as §1
Assay [16] relates to Mycobacterium tuberculosis. As to the kind of experiment: Antimicrobial activity against drug-susceptible Mycobacterium tuberculosis isolate 4 expressing wild type atpE Glu61Asp mutant selected after 30 times MIC drug exposure. The essentials:
as §1

Assay [17] has as its system Mycobacterium tuberculosis. The assay can be described thus: Antimicrobial activity against multidrug-resistant Mycobacterium tuberculosis isolate 1 expressing atpE Glu63Asp mutant selected after 30 times MIC drug exposure. The essentials: as §1
The test system of assay [18] is Mycobacterium tuberculosis. The assay can be described thus: Antimicrobial activity against multidrug-resistant Mycobacterium tuberculosis isolate 3 expressing wild type atpE selected after 10 times MIC drug exposure. The essentials: as §1
The test system of assay [19] is Mycobacterium tuberculosis. As to the kind of experiment: Antimicrobial activity against multidrug-resistant Mycobacterium tuberculosis isolate 2 expressing atpE Glu61Asp mutant selected after 10 times MIC drug exposure. The essentials: as §1
In assay [20] the test system is Mycobacterium tuberculosis. The assay can be described thus: Antimicrobial activity against multidrug-resistant Mycobacterium tuberculosis isolate 5 expressing wild type atpE selected after 10 times MIC drug exposure. The essentials: as §1
Assay [21] deals with Mycobacterium tuberculosis. The assay can be described thus: Antimicrobial activity against multidrug-resistant Mycobacterium tuberculosis isolate 3 expressing wild type atpE and ATP synthase selected after 10 times MIC drug exposure. The essentials:
as §1

The subject of assay [22] is Mycobacterium tuberculosis. The assay can be described thus: Antimicrobial activity against multidrug-resistant Mycobacterium tuberculosis isolate 1 expressing wild type atpE selected after 10 times MIC drug exposure. The essentials:
as §1

One may read the MIC as the lowest concentration found to suppress growth. On to `COc1nc2ccc(Br)cc2cc1[C@@H](c1ccccc1)[C@@](O)(CCN(C)C)c1cccc2ccccc12` [BEDAQUILINE], for which the MIC in assay [1] was determined as 0.48 µg/mL (≈ 0.864 µM); in assay [2] it was 0.12 µg/mL (≈ 0.216 µM); in assay [3], 0.48 µg/mL (≈ 0.864 µM); in assay [4], 0.48 µg/mL (≈ 0.864 µM); in assay [5], 0.48 µg/mL (≈ 0.864 µM); in assay [6], 0.9 µg/mL (≈ 1.62 µM). Besides, the MIC in [7] amounted to 0.03 µg/mL (≈ 0.054 µM); in assay [8], 0.24 µg/mL (≈ 0.432 µM); in assay [9], 0.96 µg/mL (≈ 1.73 µM); in assay [10], 0.9 µg/mL (≈ 1.62 µM); in assay [11] it was 0.9 µg/mL (≈ 1.62 µM); in assay [12], 3.84 µg/mL (≈ 6.91 µM). In addition, the minimum inhibitory concentration (MIC) in [13] amounted to 0.48 µg/mL (≈ 0.864 µM); in assay [14], 0.9 µg/mL (≈ 1.62 µM); in assay [15], 0.3 µg/mL (≈ 0.54 µM); in assay [16], 0.48 µg/mL (≈ 0.864 µM); in assay [17], 1.92 µg/mL (≈ 3.46 µM); in [18], 0.9 µg/mL (≈ 1.62 µM). Moreover, the MIC in assay [19] amounted to 0.24 µg/mL (≈ 0.432 µM); in [20], 0.12 µg/mL (≈ 0.216 µM); in [21] it was 0.9 µg/mL (≈ 1.62 µM); in [22], 0.12 µg/mL (≈ 0.216 µM).

For the origin of these results see ChEMBL document CHEMBL1255391, “Rates and mechanisms of resistance development in Mycobacterium tuberculosis to a novel diarylquinoline ATP synthase inhibitor” (2010).
